Series [1] is described as follows: melting temperature; fluorescence melt of hairpins on a sequencing array, two-state fit, raised by 9.35 °C to match UV melts. The settings on record: sodium 0.088 M. The essentials:
(§1)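 Two-state fits, bootstrapped, provided melting temperature and folding enthalpy from Cy3 fluorescence normalised to pre-quench Cy3 and to control constructs. Library hairpins with annealed Cy3 and quencher oligos were imaged on a sequenced MiSeq flow cell in 50 mM Na-HEPES pH 8.0, 25 mM NaCl, at 2.5 °C intervals up to 60 °C. Four replicates were combined with inverse-variance weighting. A 9.35 °C upward shift was applied to fitted temperatures to match UV melts.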

Series [2] in a line: folding enthalpy; higher = less favourable; fluorescence melt of hairpins on a sequencing array, two-state fit. As to conditions: sodium 0.088 M. The gist of the method:
as §1

In the case of GGTTCCGAAAGGATTACC ((((((....)))..))), in series [1], the Tm came out at 34.6 °C. Besides, the folding enthalpy in series [2] is -19.9 kcal/mol.

With GGTTCCGGAAACGGAGCC ((.((((....)))).)), in series [1], the Tm worked out at 58.4 °C. Moreover, in series [2], the folding enthalpy is -41.6 kcal/mol.

With GGTTCGCCGAAAGGCACC (((..(((....)))))), the Tm in series [1] came to 30.1 °C. Further, the folding enthalpy in series [2] was -8.49 kcal/mol.

With GGTTCGCGAAAGCGTACC (((.(((....))).))), the Tm in series [1] is 56 °C. For the same sequence, the folding enthalpy in series [2] was -26 kcal/mol.

Take GGTTCGGAAACGAACC ((((((....)))))): the Tm in series [1] stood at 67.3 °C. Also, the folding enthalpy in series [2] was -33.2 kcal/mol.

For GGTTCGGGAAACCAAACC ((((.((....)).)))), in series [1], the Tm was determined as 40.4 °C. Also, in series [2], the folding enthalpy is -30.3 kcal/mol.

As to GGTTCGGGAAACTGAGCC ((.((.(....).)).)), the Tm in series [1] came out at 39.3 °C. Also, the folding enthalpy in series [2] is -27.1 kcal/mol.

In the case of GGTTCTGGAAACGGAACC (((((.(....).))))), the Tm in series [1] came out at 52.3 °C. For the same sequence, the folding enthalpy in series [2] was -45 kcal/mol.

Regarding GGTTCTGGAAACGGAATC (.(((.(....).))).), the Tm in series [1] came to 33 °C. In addition, in series [2], the folding enthalpy is -18.7 kcal/mol.

Turning to GGTTGACCGAAAGGTACC (((..(((....)))))), the Tm in series [1] came out at 36.4 °C. Also, the folding enthalpy in series [2] was -16.5 kcal/mol.

For the sequence GGTTGAGAAATCAACC ((((((....)))))), the Tm in series [1] amounted to 53.3 °C. Further, the folding enthalpy in series [2] was -34 kcal/mol.

Consider GGTTGCGAAAGCAACACC ((((((....)))..))), for which, in series [1], the Tm amounted to 50 °C. The folding enthalpy in series [2] was -8.28 kcal/mol.

As for GGTTGCGAAAGCAAGACC ((((((....)))..))), the Tm in series [1] is 44.2 °C. Moreover, in series [2], the folding enthalpy is -14.6 kcal/mol.

In the case of GGTTGCGAAAGCACACC ((((((....))).))), in series [1], the Tm worked out at 53.4 °C. Also, the folding enthalpy in series [2] was -19.7 kcal/mol.

Regarding GGTTGCGAAAGCACCACC ((((((....)))..))), in series [1], the Tm amounted to 45.1 °C. The folding enthalpy in series [2] is -11.6 kcal/mol.

With GGTTGCGAAAGCACGACC ((((((....)))..))), the Tm in series [1] is 40.6 °C. Further, in series [2], the folding enthalpy is -15.8 kcal/mol.

Consider GGTTGCGAAAGCATAACC ((((((....)))..))), for which, in series [1], the Tm is 45.9 °C. For the same sequence, the folding enthalpy in series [2] was -20.5 kcal/mol.

As to GGTTGCGAAAGCATCACC ((((((....)))..))), in series [1], the Tm stood at 36.2 °C. For the same sequence, the folding enthalpy in series [2] is -13 kcal/mol.

Turning to GGTTGCGAAAGCATTACC ((((((....)))..))), the Tm in series [1] worked out at 37.8 °C. Moreover, in series [2], the folding enthalpy was -17.7 kcal/mol.

In the case of GGTTGCGGAAACGCAGCC ((.((((....)))).)), in series [1], the Tm is 63.5 °C. Further, in series [2], the folding enthalpy is -39.2 kcal/mol.

For GGTTGCGGAAACGCGACC (((.(((....))).))), the Tm in series [1] amounted to 65.8 °C. Moreover, the folding enthalpy in series [2] was -37.7 kcal/mol.

As to GGTTGGACGAAAGTCACC (((..(((....)))))), in series [1], the Tm was determined as 34.1 °C. In addition, in series [2], the folding enthalpy was -12.2 kcal/mol.

Consider GGTTGGCGAAAGCCTACC (((.(((....))).))), for which, in series [1], the Tm turned out to be 59.6 °C. Besides, the folding enthalpy in series [2] was -25.3 kcal/mol.

As for GGTTGGGGAAACTCGACC (((.(.(....).).))), the Tm in series [1] amounted to 39.5 °C. In series [2], the folding enthalpy was -23.2 kcal/mol.

With GGTTGTACGAAAGTAACC (((..(((....)))))), the Tm in series [1] is 38 °C. In addition, in series [2], the folding enthalpy was -20.9 kcal/mol.

As for GGTTGTCGAAAGACCACC (((.(((....))).))), in series [1], the Tm is 48.3 °C. Moreover, in series [2], the folding enthalpy is -26.2 kcal/mol.

For the sequence GGTTGTGGAAACACAGTC (..((((....))))..), the Tm in series [1] came to 29.1 °C. In addition, the folding enthalpy in series [2] is -13.2 kcal/mol.

For GGTTGTGGAAACATAGCC ((.(.((....)).).)), the Tm in series [1] was 31.6 °C. Also, the folding enthalpy in series [2] was -19.1 kcal/mol.

On to GGTTTACCGAAAGGTACC (((..(((....)))))), for which the Tm in series [1] worked out at 32.4 °C. The folding enthalpy in series [2] was -9.75 kcal/mol.

For the sequence GGTTTAGGAAACTAAACC (((((((....))))))), the Tm in series [1] is 54.2 °C. In series [2], the folding enthalpy was -54.6 kcal/mol.

Turning to GGTTTCGAAAGAAATACC ((((((....)))..))), the Tm in series [1] was found to be 32.7 °C. For the same sequence, the folding enthalpy in series [2] was -19.6 kcal/mol.

On to GGTTTCGAAAGAACCACC ((((((....)))..))), for which the Tm in series [1] was determined as 34.4 °C. Moreover, the folding enthalpy in series [2] is -17.1 kcal/mol.

As to GGTTTCGAAAGAATAACC ((((((....)))..))), in series [1], the Tm stood at 31.5 °C. For the same sequence, in series [2], the folding enthalpy was -20.1 kcal/mol.

For the sequence GGTTTCGAAAGAATACC ((((((....))).))), the Tm in series [1] came to 38 °C. Further, the folding enthalpy in series [2] is -25.6 kcal/mol.

GGTTTCGAAAGAATTACC ((((((....)))..))): the Tm in series [1] came to 27.9 °C. Also, the folding enthalpy in series [2] is -14.2 kcal/mol.

As to GGTTTCGGAAACAAAACC (((((.(....).))))), the Tm in series [1] came out at 36.6 °C. Moreover, in series [2], the folding enthalpy was -22.7 kcal/mol.

In the case of GGTTTCGGAAACGAAACC (((((((....))))))), the Tm in series [1] stood at 66.5 °C. Moreover, the folding enthalpy in series [2] was -46 kcal/mol.

With GGTTTGCGAAAGCATACC (((.(((....))).))), in series [1], the Tm worked out at 52.9 °C. For the same sequence, in series [2], the folding enthalpy is -40.6 kcal/mol.

As for GGTTTGGCGAAAGCCACC (((..(((....)))))), the Tm in series [1] was 31.9 °C. Also, the folding enthalpy in series [2] is -8.59 kcal/mol.

Turning to GGTTTGGGAAACCAAGCC ((.((((....)))).)), the Tm in series [1] was 49.9 °C. In series [2], the folding enthalpy is -33.5 kcal/mol.

In the case of GGTTTTCGAAAGAACACC (((.(((....))).))), in series [1], the Tm was determined as 42.8 °C. Further, the folding enthalpy in series [2] was -35.5 kcal/mol.

For GGTTTTGAAAAAAACC ((((((....)))))), the Tm in series [1] was determined as 51.5 °C. The folding enthalpy in series [2] was -26.5 kcal/mol.

For GGTTTTGGAAACAAAATC (.(((((....))))).), the Tm in series [1] was determined as 41.5 °C. For the same sequence, the folding enthalpy in series [2] is -33.4 kcal/mol.

Regarding GGTTTTGGAAACAAAGCC ((.((((....)))).)), the Tm in series [1] came out at 46 °C. Further, the folding enthalpy in series [2] is -29.1 kcal/mol.

As to GGTTTTTCGAAAGAAACC (((..(((....)))))), the Tm in series [1] amounted to 34 °C. For the same sequence, the folding enthalpy in series [2] was -18.8 kcal/mol.

Regarding GTAAAAACGAAAGTTTAC (((..(((....)))))), the Tm in series [1] came to 27.8 °C. In series [2], the folding enthalpy is -11.4 kcal/mol.

As for GTAAAACGAAAGTTCTAC (((.(((....))).))), the Tm in series [1] worked out at 27.6 °C. The folding enthalpy in series [2] is -13.9 kcal/mol.

For GTAAAACGAAAGTTTAC (((.(((....)))))), the Tm in series [1] worked out at 35.2 °C. The folding enthalpy in series [2] is -17.4 kcal/mol.

In the case of GTAAACGAAAGTTTAC ((((((....)))))), in series [1], the Tm was 56 °C. Moreover, the folding enthalpy in series [2] was -35.2 kcal/mol.

Turning to GTAAAGCGAAAGCTGTAC (((.(((....))).))), the Tm in series [1] worked out at 44.4 °C. Moreover, in series [2], the folding enthalpy is -20.4 kcal/mol.

GTAAAGGCGAAAGCCTAC (((..(((....)))))): the Tm in series [1] worked out at 35 °C. For the same sequence, in series [2], the folding enthalpy was -10 kcal/mol.

In the case of GTAAATGGAAACGTTTAC (((((.(....).))))), the Tm in series [1] stood at 35 °C. For the same sequence, in series [2], the folding enthalpy was -32.9 kcal/mol.

Take GTAACAGGAAACTGCTAC (((.(((....))).))): the Tm in series [1] worked out at 32 °C. Besides, the folding enthalpy in series [2] was -29.1 kcal/mol.

GTAACCGAAAGGTCTAC ((((((....))).))): the Tm in series [1] was determined as 35.5 °C. In series [2], the folding enthalpy was -13.4 kcal/mol.

For GTAACCGAAAGGTTGTAC ((((((....)))..))), the Tm in series [1] is 33.4 °C. The folding enthalpy in series [2] was -10.4 kcal/mol.

The record behind these values is the array DNA melting data of Ke et al. (doi:10.1101/2024.01.08.574731).
